Published values from different studies.
Target: Serine/threonine-protein kinase ULK3 (ULK3, Homo sapiens, UniProt Q6PHR2)
One construct used (Q6PHR2 1-472): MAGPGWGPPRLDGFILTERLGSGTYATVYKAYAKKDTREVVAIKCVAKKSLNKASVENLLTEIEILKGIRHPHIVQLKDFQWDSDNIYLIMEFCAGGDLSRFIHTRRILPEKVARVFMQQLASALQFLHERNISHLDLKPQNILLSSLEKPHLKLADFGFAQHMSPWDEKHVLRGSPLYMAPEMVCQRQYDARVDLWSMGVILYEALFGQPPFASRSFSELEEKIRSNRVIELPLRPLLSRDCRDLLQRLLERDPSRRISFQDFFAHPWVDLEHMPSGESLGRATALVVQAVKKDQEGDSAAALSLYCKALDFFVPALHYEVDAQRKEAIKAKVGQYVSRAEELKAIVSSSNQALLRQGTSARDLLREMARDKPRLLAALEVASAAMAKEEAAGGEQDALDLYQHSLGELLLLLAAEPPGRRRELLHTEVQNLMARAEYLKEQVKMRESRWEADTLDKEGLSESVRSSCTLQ

C1=C/COCc2cc(ccc2OCCN2CCCC2)Nc2nccc(n2)-c2cccc(c2)COC/1 — remaining signal (cell-free assay; 0.1 µM): 57%
CCCCC(=O)Nc1ccc(-c2ccc3ncn(CCC)c(=O)c3c2)cn1 — remaining binding (binding; competition with immobilised ligand; 0.5 µM): 99%
C=CC(=O)N1CCC[C@@H](n2nc(-c3ccc(Oc4ccccc4)cc3)c3c(N)ncnc32)C1 — inhibition (enzyme activity; inhibitor; 1 µM): 29%
COc1ccc2oc(-c3ccc4nc(N)oc4c3)c/c(=N\c3ccccc3NC(=O)CCN)c2c1 — remaining binding (binding; 1 µM): 96%
CN1CCN(C(=O)c2ccc(NC(=O)Nc3ccc(N(C)c4ccnc(Nc5ccc(CS(C)(=O)=O)cc5)n4)cc3)cc2)CC1 — remaining binding (binding; competition with immobilised ligand; 1 µM): 7.6%
C=CC(=O)N1CCC([C@@H]2CCNc3c(C(N)=O)c(-c4ccc(Oc5ccccc5)cc4)nn32)CC1 — inhibition (enzyme activity; inhibitor; 1 µM): 11%
Cc1ccc(NC(=O)c2ccnc(C(F)(F)F)c2)cc1-c1cc(OCCO)nc(N2CCOCC2)c1 — remaining binding (binding; competition with immobilised ligand; 1 µM): 85%
C#Cc1cc(-c2cc(Nc3nc(N[C@@H](C)c4ccc(F)cn4)ncc3Cl)n[nH]2)ccc1C=O — inhibition (enzyme activity; inhibitor; 0.2 µM): 57.5%
